From ChEMBL document CHEMBL4765369, “Optimal linker length for small molecule PROTACs that selectively target p38α and p38β for degradation” (Eur J Med Chem, 2020)
Activity calls are given as the source filed them. No cut-off for these calls is given here.

Experiments:
[1] = target: T1, Protein cereblon/Mitogen-activated protein kinase 14 (Homo sapiens, UniProt Q16539+Q96SW2); experiment: Protac activity at CRBN/p38alpha in human T47D cells assessed as p38alpha degradation at 10 uM measured after 24 hrs by immunoblotting analysis; assay type: cell-based
Outline: (§1)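 BBL358 or T47D cells given compound 10 µM for 24 h. RIPA lysates run on SDS-PAGE and immunoblotted for p38α. Odyssey infrared band intensities give p38α/tubulin ratio, normalised to untreated cells and reported as % degradation. Mean ±SEM with n=2 or more (one set: n=2 BBL358, n=1 T47D).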
Target sequence in this assay (Q16539 2-360 limits assumed): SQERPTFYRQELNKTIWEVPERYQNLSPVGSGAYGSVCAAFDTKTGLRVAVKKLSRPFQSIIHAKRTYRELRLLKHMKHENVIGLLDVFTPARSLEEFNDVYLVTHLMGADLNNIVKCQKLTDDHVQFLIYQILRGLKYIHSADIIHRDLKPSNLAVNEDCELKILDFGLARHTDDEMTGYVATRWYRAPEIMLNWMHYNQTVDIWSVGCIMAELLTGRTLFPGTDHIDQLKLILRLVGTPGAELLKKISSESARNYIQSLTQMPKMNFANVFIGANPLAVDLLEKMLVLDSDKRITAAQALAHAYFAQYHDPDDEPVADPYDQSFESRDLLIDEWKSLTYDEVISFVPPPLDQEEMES
Target sequence in this assay (Q96SW2 whole entry partner): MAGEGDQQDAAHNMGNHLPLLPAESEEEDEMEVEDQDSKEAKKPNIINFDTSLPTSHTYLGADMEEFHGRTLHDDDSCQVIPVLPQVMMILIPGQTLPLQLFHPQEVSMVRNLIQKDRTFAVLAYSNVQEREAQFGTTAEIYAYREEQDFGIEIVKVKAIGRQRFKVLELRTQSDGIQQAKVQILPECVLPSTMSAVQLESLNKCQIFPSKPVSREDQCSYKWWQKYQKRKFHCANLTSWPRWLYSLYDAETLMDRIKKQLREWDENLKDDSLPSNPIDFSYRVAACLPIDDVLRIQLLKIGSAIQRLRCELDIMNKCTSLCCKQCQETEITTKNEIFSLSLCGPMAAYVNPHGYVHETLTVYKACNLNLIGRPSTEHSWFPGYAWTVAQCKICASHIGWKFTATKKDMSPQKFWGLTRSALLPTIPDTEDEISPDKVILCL

[2] = target: T1, Protein cereblon/Mitogen-activated protein kinase 14; experiment: Protac activity at CRBN/p38alpha in human BBL358 cells assessed as p38alpha degradation at 10 uM measured after 24 hrs by immunoblotting analysis; assay type: cell-based; outline: as §1
Target sequence in this assay (Q16539 2-360 limits assumed): as the sequence (Q16539 2-360 limits assumed) above
Target sequence in this assay (Q96SW2 whole entry partner): as the sequence (Q96SW2 whole entry partner) above

[3] = target: T1, Protein cereblon/Mitogen-activated protein kinase 14; experiment: Protac activity at CRBN/p38alpha in human MDA-MB-231 cells assessed as p38alpha degradation at 1 uM measured after 24 hrs by immunoblotting analysis; assay type: cell-based
Outline: (§2)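 MDA-MB-231 and T47D cells exposed 24 h to 1 µM; N-methylated imide analogues tested alongside. RIPA lysates immunoblotted for p38α, intensities quantified from infrared imaging.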
Target sequence in this assay (Q16539 2-360 limits assumed): as the sequence (Q16539 2-360 limits assumed) above
Target sequence in this assay (Q96SW2 whole entry partner): as the sequence (Q96SW2 whole entry partner) above

[4] = target: T1, Protein cereblon/Mitogen-activated protein kinase 14; experiment: Protac activity at CRBN/p38alpha in human T47D cells assessed as p38alpha degradation at 1 uM measured after 24 hrs by immunoblotting analysis; assay type: cell-based; outline: as §2
Target sequence in this assay (Q16539 2-360 limits assumed): as the sequence (Q16539 2-360 limits assumed) above
Target sequence in this assay (Q96SW2 whole entry partner): as the sequence (Q96SW2 whole entry partner) above

[5] = target: T1, Protein cereblon/Mitogen-activated protein kinase 14; experiment: Protac activity at CRBN/p38alpha in human MDA-MB-231 cells assessed as reduction in UV-induced MK2 phosphorylation at 1 uM after 24 hrs by immunoblotting analysis; assay type: cell-based
Outline: (§3)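 MDA-MB-231 cells pre-incubated with compound, then p38α pathway stimulated with UV at 30 J/m2; PH797804 reference at 2 µM. Lysates immunoblotted for phospho-MK2. Cells grown in DMEM with 10% FBS at 37 °C, 5% CO2.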
Target sequence in this assay (Q16539 2-360 limits assumed): as the sequence (Q16539 2-360 limits assumed) above
Target sequence in this assay (Q96SW2 whole entry partner): as the sequence (Q96SW2 whole entry partner) above

[6] = target: T1, Protein cereblon/Mitogen-activated protein kinase 14; experiment: Protac activity at CRBN/p38alpha in human retina epithelial cells assessed as p38alpha degradation at 1 uM measured after 24 hrs by immunoblotting analysis; assay type: tissue-based; conditions: Epithelial cell
Target sequence in this assay (Q16539 2-360 limits assumed): as the sequence (Q16539 2-360 limits assumed) above
Target sequence in this assay (Q96SW2 whole entry partner): as the sequence (Q96SW2 whole entry partner) above

[7] = Induction of change in p38alpha protein expression in human MDA-MB-231 cells at 1 uM incubated for 16 hrs by mass spectrometry based proteomic analysis; assay type: cell-based; conditions: mda-mb-231, 16 h
Outline: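 MDA-MB-231 cells SILAC-labelled to ≥95% in arginine/lysine-free DMEM-F12 with 2% dialysed FBS; heavy cells got compound, light cells got DMSO, 16 h. Lysis in 4% SDS, 0.1 M DTT, Tris pH 7.6; FASP trypsin digestion overnight at 37 °C; nano-LC C18 MS/MS with 300 min run; protein-level heavy/light change.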

[8] = target: T1, Protein cereblon/Mitogen-activated protein kinase 14; experiment: Protac activity at CRBN/p38alpha in […] cells assessed as p38alpha degradation at 1 uM measured after 24 hrs by immunoblotting analysis; assay type: cell-based
[9] = target: T1, Protein cereblon/Mitogen-activated protein kinase 14; experiment: Protac activity at CRBN/p38alpha in human MDA-MB-231 cells assessed as p38alpha degradation measured after 24 hrs by immunoblotting analysis; assay type: cell-based
Outline: (§4)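 T47D and MDA-MB-231 cells treated with a concentration series for 24 h; lysates immunoblotted for p38α. p38α/tubulin band ratio normalised to untreated cells; DC50 (conc. giving 50% degradation) fitted from biological duplicates.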
Target sequence in this assay (Q16539 whole entry): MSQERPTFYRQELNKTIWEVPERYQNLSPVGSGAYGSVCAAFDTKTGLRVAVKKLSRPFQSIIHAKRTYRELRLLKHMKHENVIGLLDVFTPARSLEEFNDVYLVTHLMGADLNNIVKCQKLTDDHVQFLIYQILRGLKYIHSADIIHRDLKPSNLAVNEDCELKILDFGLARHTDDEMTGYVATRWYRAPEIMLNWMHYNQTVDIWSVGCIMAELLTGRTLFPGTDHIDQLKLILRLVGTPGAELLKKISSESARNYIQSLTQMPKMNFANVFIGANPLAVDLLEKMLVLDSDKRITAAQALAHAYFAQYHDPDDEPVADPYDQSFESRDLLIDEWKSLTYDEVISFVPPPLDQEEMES
Target sequence in this assay (Q96SW2 whole entry): as the sequence (Q96SW2 whole entry partner) above

[10] = Protac activity at CRBN/p38alpha in mouse bone marrow derived macrophages assessed as p38alpha degradation at 1 uM measured after 24 hrs by immunoblotting analysis; conditions: Macrophage
[11] = target: T2, Protein cereblon/Mitogen-activated protein kinase 11 (Homo sapiens, UniProt Q15759+Q96SW2); experiment: Protac activity at CRBN/p38beta in human T47D cells assessed as p38beta degradation at 1 uM measured after 24 hrs by immunoblotting analysis; assay type: cell-based
Target sequence in this assay (Q15759 whole entry): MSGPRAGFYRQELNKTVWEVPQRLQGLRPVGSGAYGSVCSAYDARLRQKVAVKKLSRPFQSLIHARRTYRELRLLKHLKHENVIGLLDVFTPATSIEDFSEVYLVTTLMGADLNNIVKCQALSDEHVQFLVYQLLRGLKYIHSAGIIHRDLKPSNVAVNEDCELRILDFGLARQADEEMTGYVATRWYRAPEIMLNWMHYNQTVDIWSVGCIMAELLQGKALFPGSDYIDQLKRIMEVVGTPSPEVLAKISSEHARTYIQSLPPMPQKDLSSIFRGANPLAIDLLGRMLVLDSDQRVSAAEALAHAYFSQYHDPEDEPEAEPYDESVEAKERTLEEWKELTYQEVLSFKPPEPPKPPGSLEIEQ
Target sequence in this assay (Q96SW2 whole entry): as the sequence (Q96SW2 whole entry partner) above

[12] = target: T2, Protein cereblon/Mitogen-activated protein kinase 11; experiment: Protac activity at CRBN/p38beta in human MDA-MB-231 cells assessed as p38beta degradation at 1 uM measured after 24 hrs by immunoblotting analysis; assay type: cell-based
Target sequence in this assay (Q15759 whole entry): as the sequence (Q15759 whole entry) above
Target sequence in this assay (Q96SW2 whole entry): as the sequence (Q96SW2 whole entry partner) above

[13] = target: T1, Protein cereblon/Mitogen-activated protein kinase 14; experiment: Protac activity at CRBN/p38alpha in human T47D cells assessed as p38alpha degradation measured after 24 hrs by immunoblotting analysis; assay type: cell-based; outline: as §4
Target sequence in this assay (Q16539 whole entry): as the sequence (Q16539 whole entry) above
Target sequence in this assay (Q96SW2 whole entry): as the sequence (Q96SW2 whole entry partner) above

[14] = target: T1, Protein cereblon/Mitogen-activated protein kinase 14; experiment: Protac activity at CRBN/p38alpha in human MDA-MB-231 cells assessed as reduction in UV-induced MK2 phosphorylation at 1 uM after 48 hrs by immunoblotting analysis; assay type: cell-based; outline: as §3
[15] = Protac activity at CRBN/p38beta in mouse bone marrow derived macrophages assessed as p38beta degradation at 1 uM measured after 24 hrs by immunoblotting analysis; conditions: Macrophage
[16] = target: T2, Protein cereblon/Mitogen-activated protein kinase 11; experiment: Protac activity at CRBN/p38beta in […] cells assessed as p38beta degradation at 1 uM measured after 24 hrs by immunoblotting analysis; assay type: cell-based
Target sequence in this assay (Q15759 whole entry, looked up): as the sequence (Q15759 whole entry) above
Target sequence in this assay (Q96SW2 whole entry, looked up): as the sequence (Q96SW2 whole entry partner) above

[17] = target: T2, Protein cereblon/Mitogen-activated protein kinase 11; experiment: Protac activity at CRBN/p38beta in human retina epithelial cells assessed as p38beta degradation at 1 uM measured after 24 hrs by immunoblotting analysis; assay type: tissue-based; conditions: Epithelial cell
Target sequence in this assay (Q15759 whole entry, looked up): as the sequence (Q15759 whole entry) above
Target sequence in this assay (Q96SW2 whole entry, looked up): as the sequence (Q96SW2 whole entry partner) above

Structure (SMILES)	Activity [1]	Activity [2]	other results
Cc1ccc(C(=O)NCCCc2cn(CCCC(=O)NCCCCNc3cccc4c3C(=O)N(C3CCC(=O)NC3=O)C4=O)nn2)cc1-n1c(C)cc(OCc2ccc(F)cc2F)c(Br)c1=O (centres undefined)	91%	84%	–
Cc1ccc(C(=O)NCCc2cn(CCCC(=O)NCCNc3cccc4c3C(=O)N(C3CCC(=O)NC3=O)C4=O)nn2)cc1-n1c(C)cc(OCc2ccc(F)cc2F)c(Br)c1=O (centres undefined)	8%	–	–
Cc1ccc(C(=O)NCCc2cn(CCCC(=O)NCCCNc3cccc4c3C(=O)N(C3CCC(=O)NC3=O)C4=O)nn2)cc1-n1c(C)cc(OCc2ccc(F)cc2F)c(Br)c1=O (centres undefined)	42%	36%	–
Cc1ccc(C(=O)NCCCCc2cn(CCCC(=O)NCCCCCNc3cccc4c3C(=O)N(C3CCC(=O)NC3=O)C4=O)nn2)cc1-n1c(C)cc(OCc2ccc(F)cc2F)c(Br)c1=O (centres undefined)	82%	77%	–
Cc1ccc(C(=O)NCCCCc2cn(CCCC(=O)NCCCCNc3cccc4c3C(=O)N(C3CCC(=O)N(C)C3=O)C4=O)nn2)cc1-n1c(C)cc(OCc2ccc(F)cc2F)c(Br)c1=O (centres undefined)	–	–	Activity [3]: inactive; Activity [4]: inactive; Activity [5]: inactive
Cc1ccc(C(=O)NCCCCc2cn(CCCC(=O)NCCCCNc3cccc4c3C(=O)N(C3CCC(=O)NC3=O)C4=O)nn2)cc1-n1c(C)cc(OCc2ccc(F)cc2F)c(Br)c1=O (centres undefined)	89%	84%	Activity [6]: Active; Activity [7]: Active; Activity [8]: Active; DC50 [9]: 27.2 nM; Activity [10]: Active; DC50 [11]: 48.5 nM; DC50 [12]: 48.9 nM; DC50 [13]: 24 nM; Activity [5]: Active; Activity [14]: Active; Activity [15]: Active; Activity [16]: Active; Activity [17]: Active
Cc1ccc(C(=O)NCCOCCOCCNc2cccc3c2C(=O)N(C2CCC(=O)NC2=O)C3=O)cc1-n1c(C)cc(OCc2ccc(F)cc2F)c(Br)c1=O (centres undefined)	–	60%	–
Cc1ccc(C(=O)NCCCCc2cn(CCCC(=O)NCCOCCOCCNc3cccc4c3C(=O)N(C3CCC(=O)NC3=O)C4=O)nn2)cc1-n1c(C)cc(OCc2ccc(F)cc2F)c(Br)c1=O (centres undefined)	85%	79%	–
Cc1ccc(C(=O)NCCCCc2cn(CCCC(=O)NCCNc3cccc4c3C(=O)N(C3CCC(=O)NC3=O)C4=O)nn2)cc1-n1c(C)cc(OCc2ccc(F)cc2F)c(Br)c1=O (centres undefined)	40%	12%	–
C=C1c2cccc(NCCCCCNC(=O)CCCn3cc(CCCCNC(=O)c4ccc(C)c(-n5c(C)cc(OCc6ccc(F)cc6F)c(Br)c5=O)c4)nn3)c2C(=O)N1C1CCC(=O)NC1=O (centres undefined)	16%	47%	–
Cc1ccc(C(=O)NCCCCc2cn(CCOCCOCCOCCOCCNc3cccc4c3C(=O)N(C3CCC(=O)NC3=O)C4=O)nn2)cc1-n1c(C)cc(OCc2ccc(F)cc2F)c(Br)c1=O (centres undefined)	41%	92%	–
Cc1ccc(C(=O)NCCCCc2cn(CC[C@H](NC(=O)OC(C)(C)C)C(=O)NCCCCNc3cccc4c3C(=O)N(C3CCC(=O)NC3=O)C4=O)nn2)cc1-n1c(C)cc(OCc2ccc(F)cc2F)c(Br)c1=O (some centres undefined)	93%	81%	–
Cc1ccc(C(=O)NCCc2cn(CCCC(=O)NCCCCNc3cccc4c3C(=O)N(C3CCC(=O)NC3=O)C4=O)nn2)cc1-n1c(C)cc(OCc2ccc(F)cc2F)c(Br)c1=O (centres undefined)	25%	40%	–
Cc1ccc(C(=O)NCCCCNC(=O)c2ccc3c(c2)C(=O)N(C2CCC(=O)NC2=O)C3=O)cc1-n1c(C)cc(OCc2ccc(F)cc2F)c(Br)c1=O (centres undefined)	–	40%	–
Cc1ccc(C(=O)NCCCCc2cn(CCOCCOCCOCCNc3cccc4c3C(=O)N(C3CCC(=O)NC3=O)C4=O)nn2)cc1-n1c(C)cc(OCc2ccc(F)cc2F)c(Br)c1=O (centres undefined)	26%	78%	–
C=C1c2cccc(NCCCCCCNC(=O)CCCn3cc(CCCCNC(=O)c4ccc(C)c(-n5c(C)cc(OCc6ccc(F)cc6F)c(Br)c5=O)c4)nn3)c2C(=O)N1C1CCC(=O)N(C)C1=O (centres undefined)	–	–	Activity [3]: inactive; Activity [4]: inactive; Activity [5]: inactive
Cc1ccc(C(=O)NCCOCCOCCNC(=O)c2ccc3c(c2)C(=O)N(C2CCC(=O)NC2=O)C3=O)cc1-n1c(C)cc(OCc2ccc(F)cc2F)c(Br)c1=O (centres undefined)	–	55%	–
Cc1ccc(C(=O)NCCCCc2cn(CCCC(=O)NCCOCCOCCNc3cccc4c3C(=O)N(C3CCC(=O)N(Cc5ccccc5[N+](=O)[O-])C3=O)C4=O)nn2)cc1-n1c(C)cc(OCc2ccc(F)cc2F)c(Br)c1=O (centres undefined)	20%	3%	–
Cc1ccc(C(=O)NCCCCc2cn(CC[C@H](N)C(=O)NCCCCNc3cccc4c3C(=O)N(C3CCC(=O)NC3=O)C4=O)nn2)cc1-n1c(C)cc(OCc2ccc(F)cc2F)c(Br)c1=O (some centres undefined)	4%	–	–
Cc1ccc(C(=O)NCCCCc2cn(CCCC(=O)NCCCCCCNc3cccc4c3C(=O)N(C3CCC(=O)NC3=O)C4=O)nn2)cc1-n1c(C)cc(OCc2ccc(F)cc2F)c(Br)c1=O (centres undefined)	47%	67%	–
Cc1ccc(C(=O)NCCCCc2cn(CCCC(=O)NCCOCCOCCNC(=O)c3ccc4c(c3)C(=O)N(C3CCC(=O)N(Cc5ccccc5[N+](=O)[O-])C3=O)C4=O)nn2)cc1-n1c(C)cc(OCc2ccc(F)cc2F)c(Br)c1=O (centres undefined)	76%	0.5%	–
Cc1ccc(C(=O)NCCCc2cn(CCCC(=O)NCCCNc3cccc4c3C(=O)N(C3CCC(=O)NC3=O)C4=O)nn2)cc1-n1c(C)cc(OCc2ccc(F)cc2F)c(Br)c1=O (centres undefined)	68%	60%	–
Cc1ccc(C(=O)NCCCCNc2cccc3c2C(=O)N(C2CCC(=O)NC2=O)C3=O)cc1-n1c(C)cc(OCc2ccc(F)cc2F)c(Br)c1=O (centres undefined)	–	8%	–
Cc1ccc(C(=O)NCCCCc2cn(CCCC(=O)NCCCNc3cccc4c3C(=O)N(C3CCC(=O)NC3=O)C4=O)nn2)cc1-n1c(C)cc(OCc2ccc(F)cc2F)c(Br)c1=O (centres undefined)	87%	74%	–
Cc1ccc(C(=O)NCCOCCOCCOCCOCCOCCOCCNc2cccc3c2C(=O)N(C2CCC(=O)NC2=O)C3=O)cc1-n1c(C)cc(OCc2ccc(F)cc2F)c(Br)c1=O (centres undefined)	20%	82%	–
